Measured values gathered from unrelated publications.
Compare with care: the assays were run in different laboratories.
Target: Serine/threonine-protein kinase 17A (STK17A, Homo sapiens, UniProt Q9UEE5)
One construct used (Q9UEE5 1-414): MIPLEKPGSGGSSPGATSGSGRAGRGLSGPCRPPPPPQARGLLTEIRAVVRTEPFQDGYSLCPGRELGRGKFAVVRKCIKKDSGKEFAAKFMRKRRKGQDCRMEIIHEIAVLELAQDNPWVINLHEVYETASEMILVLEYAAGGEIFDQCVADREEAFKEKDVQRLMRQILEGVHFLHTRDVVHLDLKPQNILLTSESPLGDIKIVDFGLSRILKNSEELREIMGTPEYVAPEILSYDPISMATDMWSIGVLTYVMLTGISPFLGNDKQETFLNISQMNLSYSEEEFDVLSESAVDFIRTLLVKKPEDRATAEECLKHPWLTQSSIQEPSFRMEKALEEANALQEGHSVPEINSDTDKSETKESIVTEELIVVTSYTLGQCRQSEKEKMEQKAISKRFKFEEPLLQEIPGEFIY

SMILES | test | setting | measurement | value
C#Cc1n[nH]c2c(-c3cn([C@@H](C)c4ccccn4)c(=O)[nH]c3=O)cc(F)cc12 | enzyme activity, inhibitor | 0.1 µM | inhibition | -0.6%
Nc1ncc(-c2nc(N3CCOCC3)nc(N3CCOCC3)n2)c(C(F)F)n1 | binding, competition with immobilised ligand | 10 µM | remaining binding | 89%
O=c1[nH]c2ccccc2n1C1CCN(Cc2ccc(-c3[nH]c4cc5ncnc5cc4nc3-c3ccccc3)cc2)CC1 | cell-free assay | 0.5 µM | remaining signal | 98.2%
Cn1cc(-c2cc(F)cc(N3CCn4c(cc5c4CCCC5)C3=O)c2CO)cc(Nc2ccc(N3CCN(C4COC4)CC3)cn2)c1=O | enzyme activity, inhibitor | 0.1 µM | inhibition | 3%
C#Cc1n[nH]c2c(-c3cn([C@@H](C)c4ccccc4)c(=O)[nH]c3=O)cc(F)cc12 | enzyme activity, inhibitor | 0.1 µM | inhibition | 1.1%
Cc1nn(C)cc1-c1nc2c(N3CCN(Cc4ccc(Cl)cc4)CC3)c(Cl)cnc2[nH]1 | binding, competition with immobilised ligand | 1 µM | remaining binding | 13%
Cn1cc(-c2cccc(N3CCc4c(sc5c4CC(C)(C)C5)C3=O)c2CO)cc(Nc2ccncn2)c1=O | enzyme activity, inhibitor | 1 µM | inhibition | -5%
CC(C)(C)c1cc(C=C(C#N)C#N)cc(Br)c1O | enzyme activity, inhibitor | 0.5 µM | remaining activity | 92.3%
Cn1cncc1[C@](O)(COc1ccc(C#N)cc1-c1ccc(OC(F)(F)F)cc1)c1ccc(C#N)cc1 | cell-free assay, competition with immobilised ligand | 1 µM | remaining binding | 100%
COc1ncccc1-c1cnn2ccc(N3CCN(C(=O)OC(C)C)CC3)nc12 | binding, competition with immobilised ligand | 1 µM | remaining binding | 6.4%
